Entries after “also recorded” stand apart in the source; their conditions may differ.
Experiments:
[1] = cited from earlier work
[2] = system: MDA-MB-231 or MDA-MB-468 cells; test: Cell viability/growth of breast cancer cells harboring active STAT3; assay type: cell-based, human; conditions: for activity against breast cancer cells: up to 10 μM; for viability, anchorage-dependent and independent growth, and colony formation: at 1 μM or less
STAT3 = STAT3 (Mus musculus, UniProt P42227); assay type: biochemical
STAT3, sequence (P42227 2-770 limits assumed): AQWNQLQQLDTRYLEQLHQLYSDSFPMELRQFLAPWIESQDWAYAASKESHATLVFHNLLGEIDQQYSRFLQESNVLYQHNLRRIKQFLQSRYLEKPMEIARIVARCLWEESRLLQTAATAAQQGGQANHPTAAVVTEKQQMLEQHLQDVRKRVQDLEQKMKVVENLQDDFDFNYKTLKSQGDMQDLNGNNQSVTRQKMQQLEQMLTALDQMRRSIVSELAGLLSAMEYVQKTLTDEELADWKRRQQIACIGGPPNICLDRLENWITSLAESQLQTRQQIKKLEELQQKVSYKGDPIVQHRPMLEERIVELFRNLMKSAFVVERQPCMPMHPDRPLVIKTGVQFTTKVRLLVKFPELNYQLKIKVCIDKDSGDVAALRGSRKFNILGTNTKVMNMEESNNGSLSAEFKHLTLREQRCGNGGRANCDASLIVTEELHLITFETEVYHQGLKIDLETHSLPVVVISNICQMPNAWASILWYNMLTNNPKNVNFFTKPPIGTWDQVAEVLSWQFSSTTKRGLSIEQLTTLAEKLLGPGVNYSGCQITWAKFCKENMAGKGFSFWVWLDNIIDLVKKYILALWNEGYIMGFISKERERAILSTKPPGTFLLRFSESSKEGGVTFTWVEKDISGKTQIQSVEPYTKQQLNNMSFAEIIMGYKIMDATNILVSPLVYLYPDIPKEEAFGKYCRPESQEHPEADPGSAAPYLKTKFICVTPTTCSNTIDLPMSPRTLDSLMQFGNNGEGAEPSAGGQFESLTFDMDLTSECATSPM
STAT1:STAT1 homodimers = biological target: T1, STAT1:STAT1 homodimers (Mus musculus, UniProt P42225); assay type: biochemical; conditions: 10 µM, MGFe probe (Fig. S6)
T1 sequence (P42225 2-749 limits assumed): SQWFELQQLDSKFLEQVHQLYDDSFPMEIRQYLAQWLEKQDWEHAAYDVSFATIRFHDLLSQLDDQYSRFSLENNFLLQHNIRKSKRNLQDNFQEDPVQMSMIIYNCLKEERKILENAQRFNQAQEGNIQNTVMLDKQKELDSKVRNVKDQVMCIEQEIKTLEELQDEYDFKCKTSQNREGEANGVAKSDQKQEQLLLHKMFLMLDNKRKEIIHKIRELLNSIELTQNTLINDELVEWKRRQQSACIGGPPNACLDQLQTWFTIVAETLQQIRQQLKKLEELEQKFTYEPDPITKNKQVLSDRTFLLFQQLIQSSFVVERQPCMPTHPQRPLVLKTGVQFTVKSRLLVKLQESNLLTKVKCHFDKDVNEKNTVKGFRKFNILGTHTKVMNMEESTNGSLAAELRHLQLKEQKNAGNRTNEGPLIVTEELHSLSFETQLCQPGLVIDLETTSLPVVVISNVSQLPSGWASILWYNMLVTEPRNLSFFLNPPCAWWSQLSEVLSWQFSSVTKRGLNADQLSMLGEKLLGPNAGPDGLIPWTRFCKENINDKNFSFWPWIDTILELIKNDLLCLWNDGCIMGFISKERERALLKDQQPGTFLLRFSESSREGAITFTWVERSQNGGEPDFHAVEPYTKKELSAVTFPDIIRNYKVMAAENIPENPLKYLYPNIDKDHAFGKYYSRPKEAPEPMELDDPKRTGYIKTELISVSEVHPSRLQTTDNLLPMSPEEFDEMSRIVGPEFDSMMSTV

STAT5:STAT5 homodimers = assay type: biochemical; conditions: 10 µM, MGFe probe (Fig. S6)
MDA-MB-231 cells [3] = test: CyQuant cell viability assay, MDA-MB-231; assay type: cell-based; conditions: Homo sapiens, MDA-MB-231, 72 h, read-out: Cell viability EC50 MDA-MB-231
MCF-10A cells = test: CyQuant cell viability assay, MCF-10A; assay type: cell-based; conditions: Homo sapiens, 72 h, read-out: Cell viability EC50 MCF-10A
Outline: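 Cells in 96-well plates were treated with test compound over a range of concentrations for 72 h, then assayed with CyQuant. Viability was normalised to control as % and plotted against concentration to derive EC50. Media: MCF-10A in DMEM/F12 with 5% horse serum, EGF, insulin and hydrocortisone; other lines in DMEM with 10% heat-inactivated FBS.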

MDA-MB-231 cells [4] = test: Clonogenic; assay type: cell-based, human; conditions: treated once
Outline: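 Cells were seeded as single-cell cultures at 250 cells per well. They were treated once the next day with test compound at 0–1 μM and cultured until large colonies were visible. Colonies were stained with crystal violet for 4 h and photographed. Data came from three independent determinations.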

MDA-MB-231 cells [5] = test: Cell growth by trypan blue exclusion/phase-contrast microscopy, MDA-MB-231; assay type: cell-based, human; conditions: 2 μM
MCF-7 cells = test: Cell growth by trypan blue exclusion/phase-contrast microscopy, MCF-7; assay type: cell-based, human; conditions: 2 μM
Outline: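 Cells cultured in 6-well plates and treated once with 2 μM test compound. Every 24 h (up to 96 h), cells were harvested and viable cells counted by trypan blue exclusion under phase-contrast microscopy. Counts were plotted against treatment duration. Cells were grown in DMEM with 10% heat-inactivated FBS.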

[6] = system: STAT3 DNA-binding activity in MDA-MB-468 cells; test: Constitutive STAT3 DNA-binding activity in treated breast cancer cells; assay type: cell-based, human; conditions: for earliest time of inhibition of STAT3 DNA-binding activity in cells: MDA-MB-468; for constitutive STAT3 DNA-binding activity in cells: cells treated with 1–5 μM (BBI-608 0.5–5 μM, 2–3 h)
Outline: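 MDA-MB-468 cells were treated with 5 μM test compound for 1–3 h; controls received 0.05% DMSO. Nuclear extracts of equal total protein were incubated with 33P-labelled hSIE probe (c-fos m67 variant) for 30 min at 30 °C. STAT3:DNA complexes were then resolved by EMSA. Results came from two to three independent determinations.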

pY705STAT3 = test: Immunoblotting for pY705STAT3 in treated breast cancer cells; assay type: cell-based, human; conditions: 1–5 μM, 0–24 h (BBI-608 0.5–5 μM, 2–3 h)
Outline: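 Controls received 0.05% DMSO. Equal-protein RIPA whole-cell lysates were immunoblotted for pY705STAT3, STAT3 and tubulin. Results came from two to three independent determinations.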

CN(CC(=O)N(Cc1ccc(C2CCCCC2)cc1)c1ccc(C(=O)O)c(O)c1)S(=O)(=O)c1c(F)c(F)c(F)c(F)c1F [BP-1-102]
cellular activities of parent lead compounds [1]: 10 to 20 µM

O=C(O)c1ccc(N(Cc2ccc(C3CCCCC3)cc2)C(=O)[C@H]2CCN2S(=O)(=O)c2c(F)c(F)c(F)c(F)c2F)cc1O [Compound 5a, (R)-4-(N-(4-cyclohexylbenzyl)-1-((perfluorophenyl)sulfonyl)azetidine-2-carboxamido)-2-hydroxybenzoic acid]
activity against breast cancer cells [2]: no activity

O=C(O)c1ccc(N(Cc2ccc(C3CCCCC3)cc2)C(=O)C2CN(S(=O)(=O)c3c(F)c(F)c(F)c(F)c3F)C2)cc1O [Compound 5c]
EMSA IC50 (STAT3; STAT3:DNA complexes, hSIE probe, 30 min preincubation at room temperature): loss of activity

O=C(O)c1ccc(N(Cc2ccc(C3CCCC3)cc2)C(=O)[C@H]2CCN2S(=O)(=O)c2c(F)c(F)c(F)c(F)c2F)cc1O [Compound 5e]
effect on DNA-binding activity of STAT1:STAT1 homodimers (STAT1:STAT1 homodimers): minimal effect
effect on DNA-binding activity of STAT5:STAT5 homodimers (STAT5:STAT5 homodimers): minimal effect

O=C(O)c1ccc(N(Cc2ccc(C3CCOCC3)cc2)C(=O)[C@H]2CCN2S(=O)(=O)c2c(F)c(F)c(F)c(F)c2F)cc1O [Compound 5g]
effect on DNA-binding activity of STAT1:STAT1 homodimers (STAT1:STAT1 homodimers): minimal effect
effect on DNA-binding activity of STAT5:STAT5 homodimers (STAT5:STAT5 homodimers): minimal effect

O=C(O)c1cc(F)c(N(Cc2ccc(C3CCCCC3)cc2)C(=O)[C@H]2CCN2S(=O)(=O)c2c(F)c(F)c(F)c(F)c2F)cc1O [Compound 5i]
effect on DNA-binding activity of STAT1:STAT1 homodimers (STAT1:STAT1 homodimers): minimal effect
effect on DNA-binding activity of STAT5:STAT5 homodimers (STAT5:STAT5 homodimers): minimal effect

O=C(O)c1ccc(N(Cc2ccc(C3CCCCC3)nc2)C(=O)[C@H]2CCN2S(=O)(=O)c2c(F)c(F)c(F)c(F)c2F)cc1O [Compound 5m]
effect on DNA-binding activity of STAT1:STAT1 homodimers (STAT1:STAT1 homodimers): minimal effect
effect on DNA-binding activity of STAT5:STAT5 homodimers (STAT5:STAT5 homodimers): minimal effect

O=C(O)c1ccc(N(Cc2ccc(C3CCOCC3)nc2)C(=O)[C@H]2CCN2S(=O)(=O)c2c(F)c(F)c(F)c(F)c2F)cc1O [Compound 5n]
effect on DNA-binding activity of STAT1:STAT1 homodimers (STAT1:STAT1 homodimers): minimal effect
effect on DNA-binding activity of STAT5:STAT5 homodimers (STAT5:STAT5 homodimers): minimal effect

O=C([C@H]1CCN1S(=O)(=O)c1c(F)c(F)c(F)c(F)c1F)N(Cc1ccc(C2CCCCC2)cc1)c1ccc(-c2nnn[nH]2)cc1 [Compound 6e]
EC50 (MDA-MB-231 cells [3]): > 10 µM
activity against breast cancer cells [2]: weak cellular activity

COC(=O)c1ccc(N(Cc2ccc(C3CCCCC3)cc2)C(=O)[C@H]2CCN2S(=O)(=O)c2c(F)c(F)c(F)c(F)c2F)c(F)c1 [Compound 7b]
effect on DNA-binding activity of STAT1:STAT1 homodimers (STAT1:STAT1 homodimers): minimal effect
effect on DNA-binding activity of STAT5:STAT5 homodimers (STAT5:STAT5 homodimers): minimal effect
EC50 (MCF-10A cells): 6 µM

COC(=O)c1ccc(N(Cc2ccc(C3CCCCC3)nc2)C(=O)[C@H]2CCN2S(=O)(=O)c2c(F)c(F)c(F)c(F)c2F)cc1O [Compound 7c]
EC50 (MCF-10A cells): 3.6 µM

COC(=O)c1ccc(N(Cc2cnc(C3CCCCC3)cn2)C(=O)[C@H]2CCN2S(=O)(=O)c2c(F)c(F)c(F)c(F)c2F)c(F)c1 [Compound 7e]
viability, anchorage-dependent and independent growth, and colony formation [2]: strongly inhibited
inhibition of colony formation (MDA-MB-231 cells [4]; 0.5 μM): minimal to moderate inhibition of colony formation
inhibition of colony formation (MDA-MB-231 cells [4]; 1 μM): near-complete inhibition

COC(=O)c1ccc(N(Cc2cnc(C3CCCCC3)cn2)C(=O)[C@H]2CCN2S(=O)(=O)c2c(F)c(F)c(F)c(F)c2F)cc1O [Compound 7f]
viability, anchorage-dependent and independent growth, and colony formation [2]: strongly inhibited
inhibition of colony formation (MDA-MB-231 cells [4]; 0.5 μM): minimal to moderate inhibition of colony formation
inhibition of colony formation (MDA-MB-231 cells [4]; 1 μM): significant inhibition

O=C(NO)c1ccc(N(Cc2ccc(C3CCCCC3)cc2)C(=O)[C@H]2CCN2S(=O)(=O)c2c(F)c(F)c(F)c(F)c2F)cc1O [Compound 8d]
effect on DNA-binding activity of STAT1:STAT1 homodimers (STAT1:STAT1 homodimers): minimal effect
effect on DNA-binding activity of STAT5:STAT5 homodimers (STAT5:STAT5 homodimers): minimal effect

O=C(NO)c1ccc(N(Cc2ccc(C3CCCCC3)cc2)C(=O)[C@H]2CCN2S(=O)(=O)c2c(F)c(F)c(F)c(F)c2F)c(F)c1 [Compound 8f]
effect on DNA-binding activity of STAT1:STAT1 homodimers (STAT1:STAT1 homodimers): minimal effect
effect on DNA-binding activity of STAT5:STAT5 homodimers (STAT5:STAT5 homodimers): minimal effect

O=C(NO)c1ccc(N(Cc2ccc(C3CCCCC3)cn2)C(=O)[C@H]2CCN2S(=O)(=O)c2c(F)c(F)c(F)c(F)c2F)c(F)c1 [Compound 8l]
activity against breast cancer cells [2]: weakly active

CNC(=O)c1ccc(N(Cc2ccc(C3CCCCC3)cn2)C(=O)[C@H]2CCN2S(=O)(=O)c2c(F)c(F)c(F)c(F)c2F)cc1O [Compound 8q]
effect on DNA-binding activity of STAT5:STAT5 homodimers (STAT5:STAT5 homodimers): minimal effect
inhibition of colony formation (MDA-MB-231 cells [4]; 1 μM): does not show any inhibitory effect
cell growth MDA-MB-231, trypan blue exclusion (MDA-MB-231 cells [5]): good activity
cell growth MCF-7, trypan blue exclusion (MCF-7 cells): no effect
earliest time of inhibition of STAT3 DNA-binding activity in cells [6]: 6 h
constitutive STAT3 DNA-binding activity in cells [6]: inhibited to variable degrees
pY705STAT3 in breast cancer cells (pY705STAT3): inhibited pY705STAT3 in dose- and time-dependent manner

O=C1NC(=O)c2cc(N(Cc3ccc(C4CCCCC4)cn3)C(=O)[C@H]3CCN3S(=O)(=O)c3c(F)c(F)c(F)c(F)c3F)ccc21 [Compound 9k]
effect on DNA-binding activity of STAT5:STAT5 homodimers (STAT5:STAT5 homodimers): minimal effect
viability, anchorage-dependent and independent growth, and colony formation [2]: strongly inhibited
inhibition of colony formation (MDA-MB-231 cells [4]; 0.5 μM): minimal to moderate inhibition of colony formation
inhibition of colony formation (MDA-MB-231 cells [4]; 1 μM): significant inhibition
cell growth MDA-MB-231, trypan blue exclusion (MDA-MB-231 cells [5]): strongly inhibited cell growth
cell growth MCF-7, trypan blue exclusion (MCF-7 cells): no effect
earliest time of inhibition of STAT3 DNA-binding activity in cells [6]: 0.083 h
constitutive STAT3 DNA-binding activity in cells [6]: inhibited to variable degrees
pY705STAT3 in breast cancer cells (pY705STAT3): inhibited pY705STAT3 in dose- and time-dependent manner; also recorded: bounced back by 24 h

CN(CC(=O)N(Cc1ccc(C2CCCCC2)cc1)c1ccc(C(=O)O)cc1)S(=O)(=O)c1c(F)c(F)c(F)c(F)c1F [SH4-54]
cellular activities of parent lead compounds [1]: 4.5 µM

CN(CC(=O)N(Cc1ccc(C2CCCCC2)cc1)c1ccc(C(=O)NO)cc1)S(=O)(=O)c1c(F)c(F)c(F)c(F)c1F [SH5-07]
cellular activities of parent lead compounds [1]: 3.8 µM

CC(=O)c1cc2c(o1)C(=O)c1ccccc1C2=O [napabucasin, reference compound]
direct effect on STAT3 activity in the DNA-binding assay/EMSA (STAT3; up to 10 μM): minimal direct effect
constitutive STAT3 DNA-binding activity in cells [6]: weak to moderate effects
pY705STAT3 in breast cancer cells (pY705STAT3): weak to moderate effects
